Experiment [1] concerns the target T1, Tryptophan 5-hydroxylase 1 (Rattus norvegicus) (UniProt P09810).
T1 sequence (whole entry): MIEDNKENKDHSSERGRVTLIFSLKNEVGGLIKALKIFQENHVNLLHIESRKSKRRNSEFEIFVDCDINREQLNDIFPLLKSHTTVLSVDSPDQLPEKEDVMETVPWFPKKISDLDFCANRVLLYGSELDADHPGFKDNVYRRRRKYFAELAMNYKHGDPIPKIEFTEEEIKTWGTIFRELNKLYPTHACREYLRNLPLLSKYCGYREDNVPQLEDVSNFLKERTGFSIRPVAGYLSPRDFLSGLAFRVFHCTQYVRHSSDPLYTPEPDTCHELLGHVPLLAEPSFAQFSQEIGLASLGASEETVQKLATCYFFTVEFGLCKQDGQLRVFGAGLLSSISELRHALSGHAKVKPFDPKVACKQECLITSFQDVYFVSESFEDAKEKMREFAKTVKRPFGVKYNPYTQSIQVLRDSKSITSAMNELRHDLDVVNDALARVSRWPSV
The experiment is described as follows: Compound was tested for its effect on NSD 1015 induced accumulation of 5-HTP in rats in corpus striatum at a dosage of 0.32 umol/kg. In kind it is functional, tissue-based. The procedure, abridged: (§1)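 Rats given test drug s.c. in the neck as hydrochloride (5 mL/kg), not reserpine-pretreated; 30 min later NSD 1015 (60 mg/kg, i.e. 287 μmol/kg sc), killed 30 min after that. Brain regions dissected. 5-HTP measured by ion-pair reversed-phase HPLC with electrochemical detection. Mean ± SEM, n = 15 controls, 3–5 per dose; ANOVA with Dunnett's t test vs controls.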

For experiment [2], the target named is T1, Tryptophan 5-hydroxylase 1 (Rattus norvegicus). Description: Compound was tested for its effect on NSD 1015 induced accumulation of 5-HTP in rats corpus striatum at a dosage of 0.10 umol/kg. It is filed as functional, tissue-based. An outline of the steps:
as §1

Experiment [3] deals with Rattus norvegicus. Description: No of rats exhibiting 5-HT motor syndrome tested in reserpinized rats at a subcutaneous dose of 0.32 umol/kg; 4 rats out of 4 showed activity. It is filed as functional.
Experiment [4] has as its target T1, Tryptophan 5-hydroxylase 1 (Rattus norvegicus). The experiment is described as follows: Compound was tested for its effect on NSD 1015 induced accumulation of 5-HTP(ng/g) in rats in limbic system at a dosage of 0.10 umol/kg. It is filed as functional, tissue-based. The procedure, abridged:
as §1

Experiment [5] shares this target. The experiment is described as follows: Compound was tested for its effect on NSD 1015 induced accumulation of 5-HTP(ng/g) in rats in limbic system at a dosage of 0.032 umol/kg. It is filed as functional. An outline of the steps:
as §1

Experiment [6] shares this target. The experiment is described as follows: Compound was tested for its effect on NSD 1015 induced accumulation of 5-HTP(ng/g) in rats in corpus striatum at a dosage of 0.032 umol/kg. It is filed as functional. An outline of the steps:
as §1

For experiment [7] the target is unchanged. Description: Compound was tested for its effect on NSD 1015 induced accumulation of 5-HTP(ng/g) in rats in limbic system at a dosage of 0.32 umol/kg. In kind it is functional, tissue-based. The procedure, abridged:
as §1

For experiment [8] the target is unchanged. Description: Approximate dose levels for a half maximal reduction of 5-HTP levels. It is filed as functional. The procedure, abridged: as §1
Experiment [9] deals with Rattus norvegicus. The experiment is described as follows: No of rats exhibiting 5-HT motor syndrome tested in reserpinized rats at a subcutaneous dose of a. 0.1 umol/kg; 0 rats out of 4 showed activity. In kind it is functional.
Experiment [10] addresses T1, Tryptophan 5-hydroxylase 1 (Rattus norvegicus). Description: Compound was tested for its effect on NSD 1015 induced accumulation of 5-HTP(ng/g) in rats in limbic system at a dosage of 32 umol/kg. In kind it is functional, tissue-based. The procedure, abridged:
as §1

Experiment [11] has as its system Rattus norvegicus. Description: No of rats exhibiting 5-HT motor syndrome tested in reserpinized rats at a subcutaneous dose of 32 umol/kg; 4 rats out of 4 showed activity. It is filed as functional.
Experiment [12] concerns the target T1, Tryptophan 5-hydroxylase 1 (Rattus norvegicus). Description: Compound was tested for its effect on NSD 1015 induced accumulation of 5-HTP(ng/g) in rats in limbic system at a dosage of 10 umol/kg. It is filed as functional, tissue-based. The procedure, abridged: as §1
The subject of experiment [13] is Rattus norvegicus. Description: No of rats exhibiting 5-HT motor syndrome tested in reserpinized rats at a subcutaneous dose of 10 umol/kg; 0 rats out of 3 showed activity. In kind it is functional.
In experiment [14] the target is T1, Tryptophan 5-hydroxylase 1 (Rattus norvegicus). Description: Compound was tested for its effect on NSD 1015 induced accumulation of 5-HTP(ng/g) in rats in corpus striatum at a dosage of 3.2 umol/kg. It is filed as functional. The procedure, abridged: as §1
Experiment [15] deals with T2, 5-hydroxytryptamine receptor 1A (Rattus norvegicus, UniProt P19327).
T2 sequence (P19327 whole entry): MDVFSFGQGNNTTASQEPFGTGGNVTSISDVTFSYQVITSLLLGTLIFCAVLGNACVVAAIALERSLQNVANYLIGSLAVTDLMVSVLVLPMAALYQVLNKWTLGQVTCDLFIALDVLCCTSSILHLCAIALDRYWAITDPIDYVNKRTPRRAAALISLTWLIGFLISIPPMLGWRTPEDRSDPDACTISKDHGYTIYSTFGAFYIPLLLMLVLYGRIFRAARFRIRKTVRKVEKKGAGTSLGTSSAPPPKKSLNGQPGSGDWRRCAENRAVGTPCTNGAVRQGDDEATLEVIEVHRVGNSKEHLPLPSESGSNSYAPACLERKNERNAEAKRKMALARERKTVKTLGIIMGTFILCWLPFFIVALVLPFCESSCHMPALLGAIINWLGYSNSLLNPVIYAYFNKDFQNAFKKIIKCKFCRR
Description: Concentration of compound required to inhibit cortical 5-hydroxytryptamine 1A receptor binding sites in rat brain was evaluated. In kind it is tissue-based.

The target in experiment [16] is T1, Tryptophan 5-hydroxylase 1 (Rattus norvegicus). Description: Compound was tested for its effect on NSD 1015 induced accumulation of 5-HTP in rats in corpus striatum at a dosage of 32 umol/kg. It is filed as functional, tissue-based. An outline of the steps: as §1
The target is the same in experiment [17]. Description: Compound was tested for its effect on NSD 1015 induced accumulation of 5-HTP in rats corpus striatum at a dosage of 10 umol/kg. In kind it is functional, tissue-based. An outline of the steps: as §1
Experiment [18] concerns Rattus norvegicus. The experiment is described as follows: No of rats exhibiting 5-HT motor syndrome tested in reserpinized rats at a subcutaneous dose of 3.2 umol/kg; 0 rats out of 3 showed activity. It is filed as functional.
Experiment [19] has as its target T1, Tryptophan 5-hydroxylase 1 (Rattus norvegicus). Description: Compound was tested for its effect on NSD 1015 induced accumulation of 5-HTP(ng/g) in rats in limbic system at a dosage of 3.2 umol/kg. It is filed as functional, tissue-based. An outline of the steps: as §1
The subject of experiment [20] is Rattus norvegicus. The experiment is described as follows: No of rats exhibiting 5-HT motor syndrome tested in reserpinized rats at a subcutaneous dose of 10 umol/kg; 0 rats out of 2 showed activity. In kind it is functional.
The target in experiment [21] is T1, Tryptophan 5-hydroxylase 1 (Rattus norvegicus). Description: Compound was tested for its effect on NSD 1015 induced accumulation of 5-HTP(ng/g) in rats in corpus striatum at a dosage of 100 umol/kg. It is filed as functional, tissue-based. An outline of the steps: as §1
Experiment [22] relates to Rattus norvegicus. Description: No of rats exhibiting 5-HT motor syndrome tested in reserpinized rats at a subcutaneous dose of 32 umol/kg; 0 rats out of 4 showed activity. It is filed as functional.
Experiment [23] concerns Rattus norvegicus. Description: No of rats exhibiting 5-HT motor syndrome tested in reserpinized rats at a subcutaneous dose of 100 umol/kg; 4 rats out of 4 showed activity. In kind it is functional.
For experiment [24], the target named is T1, Tryptophan 5-hydroxylase 1 (Rattus norvegicus). The experiment is described as follows: Compound was tested for its effect on NSD 1015 induced accumulation of 5-HTP(ng/g) in rats in limbic system at a dosage of 100 umol/kg. It is filed as functional, tissue-based. An outline of the steps:
as §1

Experiment [25] has the same target. Description: Compound was tested for its effect on NSD 1015 induced accumulation of 5-HTP(ng/g) in rats in corpus striatum at a dosage of 10 umol/kg. It is filed as functional. An outline of the steps: as §1
Experiment [26] shares this target. Description: Compound was tested for its effect on NSD 1015 induced accumulation of 5-HTP in rats in corpus striatum at a dosage of 3.2 umol/kg. It is filed as functional. The procedure, abridged: as §1
The target is the same in experiment [27]. Description: Compound was tested for its effect on NSD 1015 induced accumulation of 5-HTP(ng/g) in rats in corpus striatum at a dosage of 32 umol/kg. In kind it is functional, tissue-based. An outline of the steps: as §1
Experiment [28] deals with Rattus norvegicus. Description: No of rats exhibiting 5-HT motor syndrome tested in reserpinized rats at a subcutaneous dose of 1.0 umol/kg; 4 rats out of 5 showed activity. In kind it is functional.
Experiment [29] has as its system Rattus norvegicus. The experiment is described as follows: No of rats exhibiting 5-HT motor syndrome tested in reserpinized rats at a subcutaneous dose of 0.32 umol/kg; 0 rats out of 5 showed activity. In kind it is functional.
Experiment [30] has as its target T1, Tryptophan 5-hydroxylase 1 (Rattus norvegicus). Description: Compound was tested for its effect on NSD 1015 induced accumulation of 5-HTP(ng/g) in rats in corpus striatum at a dosage of 1.0 umol/kg. In kind it is functional. An outline of the steps:
as §1

For experiment [31] the target is unchanged. Description: Compound was tested for its effect on NSD 1015 induced accumulation of 5-HTP(ng/g) in rats in limbic system at a dosage of 1.0 umol/kg. It is filed as functional, tissue-based. The procedure, abridged: as §1

Consider four molecules from ChEMBL document CHEMBL1124440, “Resolved N,N-dialkylated 2-amino-8-hydroxytetralins: stereoselective interactions with 5-HT1A receptors in the brain” (J Med Chem, 1989).

For the molecule `CCCN(CCC)[C@@H]1CCc2cccc(O)c2C1`, the Activity is 52 ng/g in experiment [1]; 78 ng/g in experiment [2]; 4 with Rattus norvegicus [3]; 119 ng/g in experiment [4]; 163 ng/g in experiment [5]; 87 ng/g in experiment [6]. Besides, the figures for the Activity (in experiment [7]; in the experiment on Rattus norvegicus [9]) were 86 ng/g and 0, respectively. In experiment [8], the ED50 (as a rule, the midpoint of the dose-response relation) stood at 0.1 µmol/kg.

Regarding `CCCCN(CCCC)[C@H]1CCc2cccc(O)c2C1`, the Activity was found to be 112 ng/g in experiment [10]; 4 in the experiment on Rattus norvegicus [11]; 95 ng/g in experiment [12]; 0 in the experiment on Rattus norvegicus [13]; 90 ng/g in experiment [14]; 45 ng/g in [16]. Besides, the Activity in experiment [17] was 52 ng/g; in the experiment with Rattus norvegicus [18], 0; in [19], 168 ng/g. The molecule also gave an ED50 in experiment [8] of 5 µmol/kg. Moreover, in experiment [15], the IC50 – broadly, the concentration needed to halve the response being measured – turned out to be 46.2 nM.

`CN(C)[C@H]1CCc2cccc(O)c2C1`: the Activity in experiment [10] stood at 128 ng/g; in experiment [12], 162 ng/g; with Rattus norvegicus [20] it was 0; in experiment [21], 45 ng/g; in the experiment on Rattus norvegicus [22], 0; in the experiment on Rattus norvegicus [23] it was 4. The Activity in [24] was 85 ng/g; in [25], 69 ng/g; in experiment [26], 107 ng/g; in experiment [19] it was 178 ng/g; in experiment [27], 66 ng/g. The same molecule showed a median effective dose (ED50) in experiment [8] of 20 µmol/kg. Further, the concentration for half-maximal inhibition (IC50) in [15] was determined as 675 nM.

For the molecule `CCCN(CCC)[C@H]1CCc2cccc(O)c2C1`, the Activity with Rattus norvegicus [28] was found to be 4; in experiment [1] it was 61 ng/g; in [2], 94 ng/g; in the experiment on Rattus norvegicus [29], 0; in [30], 53 ng/g; in experiment [4], 154 ng/g. The Activity in experiment [5] worked out at 157 ng/g; in [6], 95 ng/g; in experiment [31], 75 ng/g; in experiment [7] it was 114 ng/g. In experiment [8], this molecule showed a 50% effective dose (ED50) of 0.2 µmol/kg.
